{
  "source": "ChEMBL document CHEMBL4387702",
  "about": "“Design and synthesis novel di-carbonyl analogs of curcumin (DACs) act as potent anti-inflammatory agents against LPS-induced acute lung injury (ALI)” (Eur J Med Chem, 2019)",
  "key": {"Mus musculus [1]": {"test_system": "Mus musculus", "assay": "Antiinflammatory activity in C57BL/6 mouse model of LPS-induced acute lung injury assessed as reduction in IL1beta mRNA expression in lung tissue at 10 mg/kg, ip administered daily for one week prior to LPS challenge and measured after 6 hrs by TRIZOL reagent-based RT-qPCR analysis", "format": "functional, organism-based", "summary_of_the_method": "(§1)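 Mouse ALI model with eight C57BL/6 mice per group. Compound was given at 10 mg/kg i.p. daily for one week; controls received 0.9% saline. LPS was instilled intratracheally at 5 mg/kg. Mice were euthanized with chloral hydrate 6 h later and lungs collected. Lung mRNA for each target was quantified by real-time qPCR.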"}, "RAW264.7 [2]": {"test_system": "RAW264.7", "assay": "Inhibition of MAPK/NFkappaB in ICR mouse RAW264.7 cells assessed as reduction in LPS-induced TNFalpha production at 10 uM pretreated for 0.5 hrs followed by LPS challenge and measured after 24 hrs by ELISA relative to control", "format": "cell-based"}, "[3]": {"target": "Transcription factor p65 (Mus musculus) (UniProt Q04207)", "sequence (Q04207 whole entry)": "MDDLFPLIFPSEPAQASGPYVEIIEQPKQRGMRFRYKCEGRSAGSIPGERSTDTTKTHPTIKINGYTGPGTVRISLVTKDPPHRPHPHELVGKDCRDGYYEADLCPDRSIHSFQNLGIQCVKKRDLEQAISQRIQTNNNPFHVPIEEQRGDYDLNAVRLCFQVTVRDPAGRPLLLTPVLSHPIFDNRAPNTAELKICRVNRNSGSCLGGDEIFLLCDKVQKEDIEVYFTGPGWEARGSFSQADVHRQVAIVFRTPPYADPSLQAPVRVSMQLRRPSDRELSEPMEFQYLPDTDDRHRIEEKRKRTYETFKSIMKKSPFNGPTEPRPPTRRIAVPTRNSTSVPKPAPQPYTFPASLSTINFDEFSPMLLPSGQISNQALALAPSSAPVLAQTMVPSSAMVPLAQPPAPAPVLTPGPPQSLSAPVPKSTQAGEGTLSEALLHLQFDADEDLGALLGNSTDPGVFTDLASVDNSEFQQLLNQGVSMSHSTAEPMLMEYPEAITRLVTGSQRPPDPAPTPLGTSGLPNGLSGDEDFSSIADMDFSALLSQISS", "assay": "Inhibition of LPS-induced NFkappaB p65 nuclear translocation in ICR mouse RAW264.7 cells preincubated for 0.5 hrs followed by LPS challenge and measured after 40 mins by DAPI staining-based immunofluorescence microscopic analysis", "format": "cell-based", "summary_of_the_method": "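RAW 264.7 cells were pretreated with compound for 0.5 h, then given LPS for 40 min (methods) or 45 min (legend). Cells were fixed with 4% paraformaldehyde and permeabilized in methanol. Anti-p65 (1:200) was applied overnight at 4 °C, then PE-conjugated secondary (1:200) for 2 h. Nuclei were stained with DAPI and cells viewed by fluorescence microscopy.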"}, "Mus musculus [4]": {"test_system": "Mus musculus", "assay": "Antiinflammatory activity in C57BL/6 mouse model of LPS-induced acute lung injury assessed as reduction in lung wet/dry ratio at 10 mg/kg, ip administered daily for one week prior to LPS challenge and measured after 6 hrs", "format": "functional, organism-based", "summary_of_the_method": "(§2)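 C57BL/6 mice (eight per group) received 10 mg/kg i.p. daily for one week; vehicle was 0.9% saline. They were then challenged with intratracheal LPS at 5 mg/kg and sacrificed 6 h later. Endpoints were lung wet/dry weight ratio and total and neutrophil cell counts in BALF, reported as mean ± SEM, n = 6.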"}, "[5]": {"target": "MAP kinase p38 (Mus musculus) (UniProt P47811+O08911+Q9WUI1+Q9Z1B7)", "assay": "Inhibition of LPS-induced p38 MAPK phosphorylation in ICR mouse RAW264.7 cells at 10 uM preincubated for 0.5 hrs followed by LPS challenge and measured after 30 mins by immunoblotting analysis", "format": "cell-based", "summary_of_the_method": "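RAW 264.7 cells were pretreated with compound for 0.5 h and then stimulated with LPS for 30 min. Lysates were resolved on 10% or 12% SDS-PAGE and transferred to nitrocellulose. Membranes were blocked in TBS (pH 7.6) with 0.05% Tween 20 and 5% milk. Blots were probed for p-p38, p38, p-ERK, ERK, IκBα and GAPDH, detected with HRP secondaries and ECL.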"}, "Mus musculus [6]": {"test_system": "Mus musculus", "assay": "Antiinflammatory activity in C57BL/6 mouse model of LPS-induced acute lung injury assessed as reduction in TNF-alpha production in serum at 10 mg/kg, ip administered daily for one week prior to LPS challenge and measured after 6 hrs by ELISA", "format": "functional, organism-based", "summary_of_the_method": "(§3)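 In C57BL/6 mice (eight per group), compound was dosed at 10 mg/kg i.p. once daily for a week, with a 0.9% saline vehicle control. LPS 5 mg/kg was given intratracheally and animals were euthanized with chloral hydrate after 6 h. TNF-α and IL-6 in serum and BALF were measured by ELISA. Data are mean ± SEM, n = 6.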"}, "RAW264.7 [7]": {"test_system": "RAW264.7", "assay": "Inhibition of MAPK/NFkappaB in ICR mouse RAW264.7 cells assessed as reduction in LPS-induced IL6 production at 10 uM pretreated for 0.5 hrs followed by LPS challenge and measured after 24 hrs by ELISA relative to control", "format": "cell-based"}, "[8]": {"assay": "Stability in pH 7.4 phosphate buffer assessed as compound decomposition measured up to 25 mins by UV-Vis spectroscopy", "format": "physicochemical", "conditions": "pH 7.4, 25 min", "summary_of_the_method": "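Compound stability was followed by recording UV-visible absorption spectra in phosphate buffer at pH 7.4.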"}, "Mus musculus [9]": {"test_system": "Mus musculus", "assay": "Antiinflammatory activity in C57BL/6 mouse model of LPS-induced acute lung injury assessed as reduction in IL-6 mRNA expression in lung tissue at 10 mg/kg, ip administered daily for one week prior to LPS challenge and measured after 6 hrs by TRIZOL reagent-based RT-qPCR analysis", "format": "functional, organism-based", "summary_of_the_method": "as §1"}, "Mus musculus [10]": {"test_system": "Mus musculus", "assay": "Antiinflammatory activity in C57BL/6 mouse model of LPS-induced acute lung injury assessed as reduction in neutrophil count in BALF at 10 mg/kg, ip administered daily for one week prior to LPS challenge and measured after 6 hrs", "format": "functional, organism-based", "summary_of_the_method": "as §2"}, "Mus musculus [11]": {"test_system": "Mus musculus", "assay": "Antiinflammatory activity in C57BL/6 mouse model of LPS-induced acute lung injury assessed as reduction in IL-6 production in serum at 10 mg/kg, ip administered daily for one week prior to LPS challenge and measured after 6 hrs by ELISA", "format": "functional, organism-based", "summary_of_the_method": "as §3"}, "Mus musculus [12]": {"test_system": "Mus musculus", "assay": "Antiinflammatory activity in C57BL/6 mouse model of LPS-induced acute lung injury assessed as reduction in TNF-alpha mRNA expression in lung tissue at 10 mg/kg, ip administered daily for one week prior to LPS challenge and measured after 6 hrs by TRIZOL reagent-based RT-qPCR analysis", "format": "functional, organism-based", "summary_of_the_method": "as §1"}, "[13]": {"assay": "MRT (0 to infinity) in Sprague-Dawley rat at 5 mg/kg, iv by UHPLC-MS/MS analysis", "format": "ADME, organism-based", "conditions": "in vivo", "summary_of_the_method": "(§4)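 Male Sprague-Dawley rats (250 ± 20 g) fasted overnight with free access to water, n = 5 per route. Intravenous dose was 5 mg/kg; the intragastric dose is printed as 20 mg/kg in the methods and 50 mg/kg in the table. Tail blood was taken at 0.083, 0.25, 0.5, 1, 2, 4, 6, 9, 12 and 24 h. Samples were centrifuged (12000 rpm, 10 min), deproteinized with 2 volumes of acetonitrile, re-centrifuged and quantified by UHPLC-MS/MS.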"}, "[14]": {"assay": "Cmax in Sprague-Dawley rat at 50 mg/kg, po by UHPLC-MS/MS analysis", "format": "ADME, organism-based", "set-up": "dose 50 mg/kg, route oral", "conditions": "in vivo", "summary_of_the_method": "as §4"}, "[15]": {"assay": "Cmax in Sprague-Dawley rat at 5 mg/kg, iv by UHPLC-MS/MS analysis", "format": "ADME, organism-based", "set-up": "dose 5 mg/kg, route intravenous", "conditions": "in vivo", "summary_of_the_method": "as §4"}, "[16]": {"assay": "MRT (0 to t) in Sprague-Dawley rat at 5 mg/kg, iv by UHPLC-MS/MS analysis", "format": "ADME, organism-based", "conditions": "in vivo", "summary_of_the_method": "as §4"}, "[17]": {"assay": "Half life in Sprague-Dawley rat at 50 mg/kg, po by UHPLC-MS/MS analysis", "format": "ADME, organism-based", "conditions": "in vivo", "summary_of_the_method": "as §4"}, "[18]": {"assay": "AUC (0 to t) in Sprague-Dawley rat at 5 mg/kg, iv by UHPLC-MS/MS analysis", "format": "ADME, organism-based", "conditions": "in vivo", "summary_of_the_method": "as §4"}, "[19]": {"assay": "AUC (0 to t) in Sprague-Dawley rat at 50 mg/kg, po by UHPLC-MS/MS analysis", "format": "ADME, organism-based", "conditions": "in vivo", "summary_of_the_method": "as §4"}, "[20]": {"assay": "MRT (0 to infinity) in Sprague-Dawley rat at 50 mg/kg, po by UHPLC-MS/MS analysis", "format": "ADME, organism-based", "conditions": "in vivo", "summary_of_the_method": "as §4"}, "[21]": {"assay": "AUC (0 to infinity) in Sprague-Dawley rat at 50 mg/kg, po by UHPLC-MS/MS analysis", "format": "ADME, organism-based", "set-up": "dose 50 mg/kg, time infinity, route oral", "conditions": "in vivo", "summary_of_the_method": "as §4"}, "[22]": {"assay": "Half life in Sprague-Dawley rat at 5 mg/kg, iv by UHPLC-MS/MS analysis", "format": "ADME, organism-based", "conditions": "in vivo", "summary_of_the_method": "as §4"}, "[23]": {"assay": "MRT (0 to t) in Sprague-Dawley rat at 50 mg/kg, po by UHPLC-MS/MS analysis", "format": "ADME, organism-based", "conditions": "in vivo", "summary_of_the_method": "as §4"}},
  "note": "Activity calls are given as the source filed them. No cut-off for these calls is given here.",
  "data": [
    {"smiles": "COc1cc(/C=C/C(=O)N2CCC/C(=C\\c3cc(OC)c(OC)c(OC)c3)C2=O)ccc1O", "values": [
      {"measurement": "Activity", "setting": "Mus musculus [1]", "value": "Active"},
      {"measurement": "inhibition", "setting": "RAW264.7 [2]", "value": "90.9 to 92.5", "unit": "%"},
      {"measurement": "inhibition", "setting": "[3]", "value": "Active"},
      {"measurement": "Activity", "setting": "Mus musculus [4]", "value": "Active"},
      {"measurement": "inhibition", "setting": "[5]", "value": "Active"},
      {"measurement": "Activity", "setting": "Mus musculus [6]", "value": "Active"},
      {"measurement": "inhibition", "setting": "RAW264.7 [7]", "value": "99.3 to 99.7", "unit": "%"},
      {"measurement": "Stability", "setting": "[8]", "value": "Stable"},
      {"measurement": "Activity", "setting": "Mus musculus [9]", "value": "Active"},
      {"measurement": "Activity", "setting": "Mus musculus [10]", "value": "Active"},
      {"measurement": "Activity", "setting": "Mus musculus [11]", "value": "Active"},
      {"measurement": "Activity", "setting": "Mus musculus [12]", "value": "Active"}
    ]},
    {"smiles": "COc1cc(/C=C/C(=O)N2CCC/C(=C\\c3cc(OC)c(OC)c(OC)c3)C2=O)ccc1OC(C)=O", "values": [
      {"measurement": "Activity", "setting": "Mus musculus [1]", "value": "Active"},
      {"measurement": "MRT", "setting": "[13]", "value": 19.9, "unit": "h"},
      {"measurement": "inhibition", "setting": "RAW264.7 [2]", "value": "90.9 to 92.5", "unit": "%"},
      {"measurement": "inhibition", "setting": "[3]", "value": "Active"},
      {"measurement": "inhibition", "setting": "[5]", "value": "Active"},
      {"measurement": "Activity", "setting": "Mus musculus [6]", "value": "Active"},
      {"measurement": "inhibition", "setting": "RAW264.7 [7]", "value": "99.3 to 99.7", "unit": "%"},
      {"measurement": "Cmax", "setting": "[14]", "value": 113, "unit": "ng/mL"},
      {"measurement": "Stability", "setting": "[8]", "value": "Stable"},
      {"measurement": "Activity", "setting": "Mus musculus [9]", "value": "Active"},
      {"measurement": "Cmax", "setting": "[15]", "value": 16.4, "unit": "ng/mL"},
      {"measurement": "MRT last", "setting": "[16]", "value": 11.3, "unit": "h"},
      {"measurement": "t1/2", "setting": "[17]", "value": 6.7, "unit": "h"},
      {"measurement": "AUC(0-t)", "setting": "[18]", "value": 34.4, "unit": "ng·h/mL"},
      {"measurement": "Activity", "setting": "Mus musculus [10]", "value": "Active"},
      {"measurement": "AUC(0-t)", "setting": "[19]", "value": 231, "unit": "ng·h/mL"},
      {"measurement": "Activity", "setting": "Mus musculus [11]", "value": "Active"},
      {"measurement": "MRT inf", "setting": "[20]", "value": 12.3, "unit": "h"},
      {"measurement": "AUC", "setting": "[21]", "value": 325.6, "unit": "ng·h/mL"},
      {"measurement": "Activity", "setting": "Mus musculus [12]", "value": "Active"},
      {"measurement": "t1/2", "setting": "[22]", "value": 0.2, "unit": "h"},
      {"measurement": "MRT last", "setting": "[23]", "value": 7.8, "unit": "h"}
    ]}
  ]
}
